Legend:
Hepatocyte [1] = assay: Cytotoxicity in primary rat hepatocytes assessed as decrease in number of hepatocytes after 24 hrs; type: cell-based; parameters: scale not given: the % may be the effect or the level left
Hepatocyte [2] = assay: Cytotoxicity in primary rat hepatocytes assessed as increase in LDH release after 24 hrs; type: cell-based
SW480 [3] = assay: Cytotoxicity against human SW480 cells at 50 mM after 24 hrs; type: functional
Procedure, shortened: (§1)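 Human colon carcinoma SW480 cultures were exposed to spin traps at 10 to 100 mM for 24 h. Cytotoxicity was read as the dose-dependent loss in cell number. LDH released into the culture supernatant was also measured and expressed per cell as % of non-treated control. Apoptotic nuclei were stained to distinguish necrosis from apoptosis.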

SW480 [4] = assay: Cytotoxicity against human SW480 cells at 100 mM after 24 hrs; type: functional; procedure, shortened: as §1

Row | Structure (SMILES) | Activity (Hepatocyte [1]) [%] | Activity (Hepatocyte [2]) | Activity (SW480 [3]) [%] | Activity (SW480 [4]) [%]
1 | CCOC(=O)C1(C)CC(C)C=[N+]1[O-] (stereo unspecified) | 60 | Active | <25 | 
2 | CCCOC(=O)C1(C)CC(C)C=[N+]1[O-] (stereo unspecified) |  |  | <25 | 
3 | CC1C=[N+]([O-])C(C)(C(=O)OC(C)C)C1 (stereo unspecified) | 60 | Active | <25 | 
4 | CCOC(=O)C1(C)C(C)CC=[N+]1[O-] (stereo unspecified) | 60 | Active | <25 | 
5 | CCCOC(=O)C1(C)C(C)CC=[N+]1[O-] (stereo unspecified) |  |  |  | 95

Source: ChEMBL document CHEMBL1139822, “Cytotoxicity of the novel spin trapping compound 5-ethoxycarbonyl-3,5-dimethyl-pyrroline N-oxide (3,5-EDPO) and its derivatives” (Bioorg Med Chem Lett, 2007)
